The record followed here is ChEMBL document CHEMBL1145530, “Synthesis and evaluation of isosteres of N-methyl indolo[3,2-b]-quinoline (cryptolepine) as new antiinfective agents” (Bioorg Med Chem, 2007).

Molecules are shown by their SMILES. Values after ≈ are worked out from the molar mass of the structure shown. Active and inactive are the calls of the source. No cut-off for these calls is given here.

Test [1] deals with Candida albicans. Nature of the test: Antifungal activity against Candida albicans ATCC 90028. In kind it is functional. The essentials:
(§1)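 Broth microdilution following modified NCCLS methods, Franzblau variant for M. intracellulare. DMSO samples serially diluted in saline and tested in duplicate. Inoculum set by 0.5 McFarland. Media: C. albicans SDB or RPMI 1640; C. neoformans SDB; A. fumigatus YM broth (MIC) or RPMI-1640 + 5% Alamar Blue (IC50); M. intracellulare 7H9/OADC + 5% Alamar Blue. Top final concentration 20 µg/mL.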

For test [2], the system named is Cryptococcus neoformans. In words: Antifungal activity against Cryptococcus neoformans ATCC 90113. In kind it is functional, organism-based. In outline:
as §1

For test [3], the system named is Aspergillus fumigatus. In words: Antifungal activity against Aspergillus fumigatus ATCC 90906. The following applies: for MIC: in the assay text read “Antifungal” for “Antibacterial”. It counts as functional, organism-based. The essentials: as §1
Test [4] relates to Mycobacterium intracellulare. Nature of the test: Antibacterial activity against Mycobacterium intracellular ATCC 23068. In kind it is functional, organism-based. The essentials: as §1
In test [5] the test system is Leishmania donovani. Nature of the test: Antileishmanial activity against Leishmania donovani promastigotes. In kind it is functional, organism-based. In outline:
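L. donovani promastigotes from a 3-day culture in RPMI 1640 with 10% FCS, diluted to 5×10^5/mL. Drug dilutions made directly in the cell suspension. 48 h at 26 °C. Growth measured by Alamar Blue fluorescence at 544/590 nm. IC50 and IC90 from percent growth versus concentration.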

The test system of test [6] is Plasmodium falciparum. Nature of the test: Anti-infective activity against Plasmodium falciparum D6 infected red blood cells up to 4.76 ug/mL. It counts as functional.
Test [7] concerns Plasmodium falciparum. In words: Anti-infective activity against Plasmodium falciparum W2 in erythrocytes. It counts as functional, organism-based.
The test system of test [8] is Vero. In words: Cytotoxicity against Vero cells. It counts as cell-based. As to conditions: Chlorocebus sabaeus. The essentials:
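VERO monkey kidney […] seeded at 25,000 cells/well and grown 24 h, then exposed to compound for 48 h, highest concentration 23.8 µg/ml. Viability by neutral red uptake. IC50 from growth-inhibition curves. DMSO as vehicle control.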

Test [9] can be described thus: Anti-infective activity against Plasmodium falciparum D6 infected red blood cells. In kind it is functional.
Test [10] relates to Plasmodium falciparum. In words: Anti-infective activity against Plasmodium falciparum W2 in erythrocytes up to 4.76 ug/mL. It counts as functional, organism-based.

In general, MIC refers to the least concentration at which growth counts as inhibited. Higher therefore signals a less susceptible organism. Broadly, the IC50 is the concentration needed to halve the response being measured. Read a high IC50 as lower potency.

As to `C[n+]1c2ccc(C(=O)O)cc2cc2sc3ccccc3c21.[I-]`, the MIC is over 20 µg/mL in test [1], over 20 µg/mL in test [2] and 10 µg/mL in [3]. The IC50 is 20 µg/mL in [4], 0.39 µg/mL in test [5], 4.5 µg/mL in test [7] and 7 µg/mL in [8]. The result in test [6] was inactive.
`C[n+]1cccc2sc3ccc([N+](=O)[O-])cc3c21.[I-]`: the MIC in test [1], in test [2] and in test [3] was over 20 µg/mL each time. The half-maximal inhibitory concentration (IC50) was over 20 µg/mL in test [4]; over 40 µg/mL in [5]; 0.4 µg/mL in test [9]; 0.46 µg/mL in [7]; over 23.8 µg/mL in test [8].
`O=C(O)c1cn(C2CC2)c2cc(N3CCNCC3)c(F)cc2c1=O` [CIPROFLOXACIN] showed an IC50 in test [4] of 0.35 µg/mL (≈ 1.06 µM).
Regarding `C[n+]1c2ccc(C#N)cc2cc2sc3ccccc3c21.[I-]`, the MIC was over 20 µg/mL in [1], over 20 µg/mL in test [2] and 20 µg/mL in test [3]. Also, the IC50 in test [4] was over 20 µg/mL; in [5] it was 2.6 µg/mL; in test [8], over 23.8 µg/mL. The result in test [6] and in test [10] was inactive.
As to `[I-].c1ccc(CCCCC[n+]2cccc3sc4ccccc4c32)cc1`, the MIC in test [1] was over 20 µg/mL; in test [2], 20 µg/mL; in [3], 20 µg/mL. The IC50 in [4] was 1.5 µg/mL; in test [5] it was 1.2 µg/mL; in [9], 0.27 µg/mL; in [7] it was 0.22 µg/mL; in test [8], 20 µg/mL.
As to `CCN(CC)CCCC(C)Nc1ccnc2cc(Cl)ccc12` (centres undefined) [CHLOROQUINE], the IC50 is 0.02 µg/mL (≈ 0.0625 µM) in test [9] and over 4.7 µg/mL in [8].
For the molecule `CN(C)c1ccc2sc3ccc[n+](C)c3c2c1`, the MIC in test [1], in test [2] and in test [3] was over 20 µg/mL in each case. In addition, the IC50 in [4] was 15 µg/mL; in [5], 3 µg/mL; in [9], 0.18 µg/mL; in test [7] it was 0.2 µg/mL; in test [8], over 23.8 µg/mL.
`C[n+]1c2ccccc2cc2sc3ccccc3c21.O=S(=O)([O-])C(F)(F)F`: the values for the MIC in test [1] and in test [2] were 10 µg/mL and over 20 µg/mL, respectively. In addition, the IC50 in test [3] was 6.5 µg/mL; in test [4], 15 µg/mL; in test [5] it was 0.27 µg/mL; in test [9] it was 0.34 µg/mL; in [7], 0.3 µg/mL; in test [8], over 23.8 µg/mL.
`N=C(N)c1ccc(OCCCCCOc2ccc(C(=N)N)cc2)cc1` [PENTAMIDINE] gave a concentration for half-maximal inhibition (IC50) in test [5] of 0.7 µg/mL (≈ 2.06 µM).
On to `C[n+]1c2ccc(C(N)=O)cc2cc2sc3ccccc3c21.[I-]`, for which the MIC in test [1], in [2] and in [3] was over 20 µg/mL each time. In addition, the IC50 is over 20 µg/mL in test [4], 40 µg/mL in [5] and over 23.8 µg/mL in test [8]. Moreover, the outcome in test [6] and in test [10] was inactive.
For `C[n+]1cccc2sc3ccccc3c21.[I-]`, the MIC in [1], in test [2] and in test [3] was over 20 µg/mL each time. Moreover, the IC50 was over 20 µg/mL in test [4], 1.5 µg/mL in [9], 1.2 µg/mL in test [7] and over 23.8 µg/mL in test [8].
In turn, `C[n+]1c2ccccc2cc2sc3ccccc3c21.[I-]` returned an MIC in [3] of over 20 µg/mL. Further, the IC50 in test [4] was over 20 µg/mL; in test [5] it was 0.35 µg/mL; in [9], 1.6 µg/mL; in test [7], 2 µg/mL; in test [8] it was over 23.8 µg/mL.
Regarding `C[C@@H]1CC[C@H]2[C@@H](C)C(=O)O[C@@H]3O[C@@]4(C)CC[C@@H]1[C@]32OO4` [ARTEMISININ], the results for the IC50 in test [9], in test [7] and in test [8] were 0.02 µg/mL (≈ 0.0708 µM), 0.02 µg/mL (≈ 0.0708 µM) and over 4.7 µg/mL, respectively.
Take `C[n+]1c2ccccc2cc2oc3ccccc3c21.[I-]`: the MIC in [1] and in test [2] was over 20 µg/mL in each case. In addition, the IC50 was 15 µg/mL in test [3]; over 20 µg/mL in test [4]; 2.2 µg/mL in test [5]; 0.28 µg/mL in [9]; 0.28 µg/mL in [7]; over 23.8 µg/mL in [8].
On to `COc1ccc2c(c1)cc1sc3ccccc3c1[n+]2C.[I-]`, for which the results for the MIC in test [1] and in test [3] were over 20 µg/mL and 20 µg/mL, respectively. In addition, the IC50 in test [2] was 8 µg/mL; in test [4], over 20 µg/mL; in [5], 0.6 µg/mL; in test [9] it was 0.74 µg/mL; in test [7], 0.74 µg/mL; in test [8], over 23.8 µg/mL.
For the molecule `C[n+]1c2c(cc3ccccc31)Cc1ccccc1-2.[I-]`, the MIC in test [1], in test [2] and in [3] was over 20 µg/mL each time. Further, the IC50 in [4] is over 20 µg/mL.
As for `C[n+]1c2ccccc2cc2[nH]c3ccccc3c21.[I-]` [CRYPTOLEPTINE IODIDE], the MIC in test [1] is 2 µg/mL; in test [3], over 20 µg/mL. Besides, the IC50 in [4] is 15 µg/mL; in test [5] it was 0.23 µg/mL; in test [9] it was 0.18 µg/mL; in [7] it was 0.35 µg/mL; in [8], 3.2 µg/mL.
With `C[C@@H]1[C@H](O)[C@@H](C)/C=C/C=C/C=C/C=C/C=C/C=C/C=C/[C@H](O[C@@H]2O[C@H](C)[C@@H](O)[C@H](N)[C@@H]2O)C[C@@H]2O[C@](O)(C[C@@H](O)C[C@@H](O)[C@H](O)CC[C@@H](O)C[C@@H](O)CC(=O)O[C@H]1C)C[C@H](O)[C@H]2C(=O)O` [AMPHOTERICIN B], the MIC was 0.25 µg/mL (≈ 0.271 µM) in test [1] and 0.95 µg/mL (≈ 1.03 µM) in test [2]. The molecule also yielded an IC50 in test [3] of 0.85 µg/mL (≈ 0.92 µM).
Turning to `C[n+]1c2ccc(Cl)cc2cc2sc3ccccc3c21.[I-]`, the MIC in [1] came to 2 µg/mL; in test [2], 15 µg/mL; in test [3], 4 µg/mL. The IC50 was over 20 µg/mL in test [4]; 0.42 µg/mL in test [5]; 4 µg/mL in test [9]; 2.8 µg/mL in test [7]; over 23.8 µg/mL in [8].
